Source: ChEMBL document CHEMBL1926675, “Thio- and aminocaffeine analogues as inhibitors of human monoamine oxidase” (Bioorg Med Chem, 2011)

Experiments:
[1] = molecular target: T1, Amine oxidase [flavin-containing] A (Homo sapiens, UniProt P21397); assay: Inhibition of human recombinant MAOA at 100 uM using kynuramine as substrate by fluorescence assay
T1 sequence (P21397 whole entry): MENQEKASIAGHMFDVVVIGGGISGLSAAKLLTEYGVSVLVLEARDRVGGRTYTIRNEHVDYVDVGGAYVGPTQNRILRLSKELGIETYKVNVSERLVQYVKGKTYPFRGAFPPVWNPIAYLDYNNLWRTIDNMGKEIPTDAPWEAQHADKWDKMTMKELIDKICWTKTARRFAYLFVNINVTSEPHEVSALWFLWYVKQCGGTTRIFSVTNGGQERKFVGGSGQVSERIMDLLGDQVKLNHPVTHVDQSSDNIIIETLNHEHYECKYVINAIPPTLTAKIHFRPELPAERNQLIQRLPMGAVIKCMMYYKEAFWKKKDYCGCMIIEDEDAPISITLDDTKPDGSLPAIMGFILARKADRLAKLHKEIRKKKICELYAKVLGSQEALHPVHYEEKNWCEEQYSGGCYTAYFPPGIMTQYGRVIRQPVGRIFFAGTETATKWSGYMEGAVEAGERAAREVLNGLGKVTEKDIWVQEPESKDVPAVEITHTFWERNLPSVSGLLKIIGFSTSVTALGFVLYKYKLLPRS
Summary of the method: (§1)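 Enzyme: insect-cell microsomal recombinant human MAO-A or -B (0.0075 mg/mL) in 100 mM potassium phosphate, pH 7.4, isotonic with KCl. Kynuramine 45 µM (MAO-A) or 30 µM (MAO-B), inhibitor 0–100 µM, 37 °C, 20 min. Reaction stopped with 2 N NaOH. 4-Hydroxyquinoline fluorescence read at ex 310/em 400 nm against a calibration curve. IC50 taken from one-site fits of six concentrations, in triplicate. Selectivity = IC50(MAO-A)/IC50(MAO-B).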

[2] = molecular target: T2, Amine oxidase [flavin-containing] B (Homo sapiens, UniProt P27338); assay: Inhibition of human recombinant MAOB at 100 uM using kynuramine as substrate by fluorescence assay; summary of the method: as §1
T2 sequence (P27338 whole entry): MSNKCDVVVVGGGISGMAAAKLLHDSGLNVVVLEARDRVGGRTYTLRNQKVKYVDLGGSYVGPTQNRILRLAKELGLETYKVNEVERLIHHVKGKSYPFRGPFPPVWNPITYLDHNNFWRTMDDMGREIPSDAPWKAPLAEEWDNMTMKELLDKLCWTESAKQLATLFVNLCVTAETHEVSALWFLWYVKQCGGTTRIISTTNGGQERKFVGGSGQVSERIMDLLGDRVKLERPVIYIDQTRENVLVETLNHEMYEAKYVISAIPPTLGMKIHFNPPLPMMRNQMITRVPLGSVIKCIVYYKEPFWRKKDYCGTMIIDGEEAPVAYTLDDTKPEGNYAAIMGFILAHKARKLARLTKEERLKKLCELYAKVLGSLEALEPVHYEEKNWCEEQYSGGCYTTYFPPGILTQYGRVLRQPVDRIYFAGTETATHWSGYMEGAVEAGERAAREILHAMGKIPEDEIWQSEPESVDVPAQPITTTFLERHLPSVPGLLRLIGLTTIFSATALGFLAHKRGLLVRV

[3] = molecular target: T1, Amine oxidase [flavin-containing] A; assay: Inhibition of human recombinant MAOA using kynuramine as substrate by fluorescence assay; summary of the method: as §1
[4] = molecular target: T2, Amine oxidase [flavin-containing] B; assay: Inhibition of human recombinant MAOB using kynuramine as substrate by fluorescence assay; summary of the method: as §1
Homo sapiens = organism: Homo sapiens; assay: Selectivity ratio, ratio of IC50 for human recombinant MAOA to IC50 for human recombinant MAOB; summary of the method: as §1
[5] = molecular target: T1, Amine oxidase [flavin-containing] A; assay: Time dependent inhibition of human recombinant MAOA using kynuramine as substrate at 5.22 uM by fluorescence assay
Summary of the method: (§2)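 Recombinant human MAO-A or -B (0.015–0.03 mg/mL) was preheated at 37 °C for 60 min in total and preincubated with inhibitor at about 2× its IC50 for 0, 15, 30 or 60 min in pH 7.4 potassium phosphate. Mixtures were diluted 2-fold with kynuramine (45 µM MAO-A, 30 µM MAO-B) and incubated 15 min at 37 °C. Residual 4-hydroxyquinoline formation was read by fluorescence.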

[6] = molecular target: T2, Amine oxidase [flavin-containing] B; assay: Time dependent inhibition of human recombinant MAOB using kynuramine as substrate at 0.32 uM by fluorescence assay; summary of the method: as §2
[7] = molecular target: T1, Amine oxidase [flavin-containing] A; assay: Competitive inhibition of human recombinant MAOA using kynuramine as substrate at 1.31 to 5.22 uM by Lineweaver burk plot analysis
Summary of the method: (§3)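 Insect-cell microsomal recombinant human MAO-A or -B, 0.015 mg/mL, in potassium phosphate buffer (100 mM, pH 7.4, isotonic with KCl). Initial rates were measured with four kynuramine concentrations (15–90 µM), without inhibitor and with three inhibitor levels (MAO-A 1.31–5.22 µM; MAO-B 0.04–0.16 µM). Lineweaver–Burk plots were fitted by linear regression.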

[8] = molecular target: T2, Amine oxidase [flavin-containing] B; assay: Competitive inhibition of human recombinant MAOB using kynuramine as substrate at 0.04 to 0.16 uM by Lineweaver burk plot analysis; summary of the method: as §3
[9] = molecular target: T1, Amine oxidase [flavin-containing] A; assay: Inhibition of human recombinant MAOA using kynuramine as substrate at 5.22 uM after 60 mins by fluorescence assay; conditions: 1 h; summary of the method: as §2
[10] = molecular target: T2, Amine oxidase [flavin-containing] B; assay: Inhibition of human recombinant MAOB using kynuramine as substrate at 0.32 uM after 60 mins by fluorescence assay; conditions: 1 h; summary of the method: as §2
[11] = molecular target: T1, Amine oxidase [flavin-containing] A; assay: Reversible Inhibition of human recombinant MAOA using kynuramine as substrate at 2 times IC50 up to 60 mins; conditions: 1 h; summary of the method: as §2
[12] = molecular target: T2, Amine oxidase [flavin-containing] B; assay: Reversible Inhibition of human recombinant MAOB using kynuramine as substrate at 2 times IC50 up to 60 mins; conditions: 1 h; summary of the method: as §2
[13] = molecular target: T1, Amine oxidase [flavin-containing] A; assay: Time dependent inhibition of human recombinant MAOA using kynuramine as substrate at 11.56 uM by fluorescence assay; summary of the method: as §2
[14] = molecular target: T1, Amine oxidase [flavin-containing] A; assay: Inhibition of human recombinant MAOA using kynuramine as substrate at 11.56 uM after 60 mins by fluorescence assay; conditions: 1 h; summary of the method: as §2
[15] = molecular target: T2, Amine oxidase [flavin-containing] B; assay: Time dependent inhibition of human recombinant MAOB using kynuramine as substrate at 5.94 uM by fluorescence assay; summary of the method: as §2
[16] = molecular target: T2, Amine oxidase [flavin-containing] B; assay: Inhibition of human recombinant MAOB using kynuramine as substrate at 5.94 uM after 60 mins by fluorescence assay; conditions: 1 h; summary of the method: as §2

IC50 [3] [µM]	IC50 [4] [µM]	Ratio IC50 (Homo sapiens)	Structure (SMILES)	other results
			Cn1c(=O)c2c(nc(NCCCc3ccccc3)n2C)n(C)c1=O	IC50 [1]: Not Active; IC50 [2]: Not Active
8.22	1.86	4.4	Cn1c(=O)c2c(nc(SCc3ccccc3)n2C)n(C)c1=O	
24.4	13.1	1.9	Cn1c(=O)c2c(nc(SC3CCCCC3)n2C)n(C)c1=O	
20.5	0.223	91.9	Cn1c(=O)c2c(nc(SCCc3ccccc3)n2C)n(C)c1=O	
56.4	33.2	1.7	Cn1c(=O)c2c(nc(Sc3ccccc3)n2C)n(C)c1=O	
15.2	2.62	5.8	CC(C)CCSc1nc2c(c(=O)n(C)c(=O)n2C)n1C	
15.5	0.332	46.7	Cn1c(=O)c2c(nc(SCCOc3ccccc3)n2C)n(C)c1=O	
			Cn1c(=O)c2c(nc(NC3CCCC3)n2C)n(C)c1=O	IC50 [1]: Not Active; IC50 [2]: Not Active
4.8	0.348	13.8	Cn1c(=O)c2c(nc(SCc3ccc(F)cc3)n2C)n(C)c1=O	
			COc1ccc(CSc2nc3c(c(=O)n(C)c(=O)n3C)n2C)cc1	IC50 [1]: Not Active; IC50 [2]: Not Active
2.77	0.192	14.4	Cn1c(=O)c2c(nc(SCc3ccc(Cl)cc3)n2C)n(C)c1=O	
			Cn1c(=O)c2c(nc(Nc3ccccc3)n2C)n(C)c1=O	IC50 [1]: Not Active; IC50 [2]: Not Active
	19.4		Cn1c(=O)c2c(nc(NCCc3ccccn3)n2C)n(C)c1=O	IC50 [1]: Not Active
			Cn1c(=O)c2c(nc(NCc3ccccc3)n2C)n(C)c1=O	IC50 [1]: Not Active; IC50 [2]: Not Active
9.4	20.9	0.4	Cn1c(=O)c2c(nc(SC3CCCC3)n2C)n(C)c1=O	
107	16.8	6.4	CN(CCc1ccccc1)c1nc2c(c(=O)n(C)c(=O)n2C)n1C	
30.9	9.6	3.2	Cn1c(=O)c2c(nc(NCCCCc3ccccc3)n2C)n(C)c1=O	
2.62	0.167	15.7	Cn1c(=O)c2c(nc(SCc3ccc(Br)cc3)n2C)n(C)c1=O	TDI [5]: Not Active; TDI [6]: Not Active; inhibition (INH) [7]: Active; inhibition (INH) [8]: Active; inhibition (INH) [9]: Not Active; inhibition (INH) [10]: Not Active; inhibition (INH) [11]: Active; inhibition (INH) [12]: Active
45.2	17.6	2.6	Cn1c(=O)c2c(nc(NCCc3ccccc3)n2C)n(C)c1=O	
3.6	3.6	1	Cn1c(=O)c2c(nc(Sc3ccc4ccccc4c3)n2C)n(C)c1=O	
5.78	24.4	0.2	Cn1c(=O)c2c(nc(NCCc3cccc(Cl)c3)n2C)n(C)c1=O	TDI [13]: Not Active; inhibition (INH) [14]: Not Active; inhibition (INH) [11]: Active
37.7	2.97	12.7	CN(CCCCc1ccccc1)c1nc2c(c(=O)n(C)c(=O)n2C)n1C	TDI [15]: Not Active; inhibition (INH) [16]: Not Active; inhibition (INH) [12]: Active
